{"source": "ChEMBL document CHEMBL1126277", "about": "“6-substituted decahydroisoquinoline-3-carboxylic acids as potent and selective conformationally constrained NMDA receptor antagonists” (J Med Chem, 1992)", "key": {"Mus musculus [1]": {"system": "Mus musculus", "test": "Minimum effective dose measures the in vivo N-methyl-D-aspartate glutamate receptor antagonist activity of compound and its ability to protect mice from lethality induced by 200 mg/kg ip injection of NMDA.", "type": "functional", "settings": "route intraperitoneal, read-out: MED", "outline": "(§1)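 Mice were given the compound ip 30 min before an ip challenge of NMDA at 200 mg/kg, a dose lethal to ≥95% of animals. Survival was scored with five animals tested per dose. MED was taken as the lowest dose protecting >50% of animals, meaning at least three of five survived.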"}, "Glutamate NMDA receptor [2]": {"target": "Glutamate NMDA receptor", "test": "Displacement of [3H]CGS-19,755 from glutamate recognition site of N-methyl-D-aspartate glutamate receptor complex", "type": "protein-complex assay, Rattus norvegicus"}, "[3]": {"test": "In vitro inhibition of 40 uM NMDA induced depolarization in rat cortical slices."}, "Mus musculus [4]": {"system": "Mus musculus", "test": "Minimum effective dose measures the in vivo NMDA antagonist activity of compound and its ability to protect mice from lethality induced by 200 mg/kg ip injection of NMDA.", "type": "functional", "settings": "route intraperitoneal; for MED: NMDA challenge 200 mg/kg, 200 mg/kg; for minimal effective dose: Mus musculus, ip, read-out: MED", "outline": "as §1"}, "Glutamate NMDA receptor [5]": {"target": "Glutamate NMDA receptor", "test": "In vitro compound's ability to displace [3H]-CGS-19,755 binding as a measure of its affinity for the glutamate recognition site on the NMDA receptor complex.", "type": "protein-complex assay"}}, "data": [{"compound": "O=C(O)C1Cc2cc(CP(=O)(O)O)ccc2CN1", "note": "(stereo not drawn)", "values": [{"measurement": "minimal effective dose", "setting": "Mus musculus [1]", "value": "> 160", "unit": "mg/kg"}, {"measurement": "IC50", "setting": "Glutamate NMDA receptor [2]", "value": 13.8, "unit": "µM"}, {"measurement": "IC50", "setting": "[3]", "value": 34.4, "unit": "µM"}]}, {"compound": "O=C(O)C1Cc2cc(Cc3nnn[nH]3)ccc2CN1", "note": "(stereo not drawn)", "values": [{"measurement": "minimal effective dose", "setting": "Mus musculus [1]", "value": "> 160", "unit": "mg/kg"}, {"measurement": "IC50", "setting": "[3]", "value": 36.6, "unit": "µM"}]}, {"compound": "O=C(O)C1NCCC2CC(Cc3nnn[nH]3)CCC21", "note": "(stereo not drawn)", "values": [{"measurement": "minimal effective dose", "setting": "Mus musculus [1]", "value": 160, "unit": "mg/kg"}, {"measurement": "IC50", "setting": "[3]", "value": 7.8, "unit": "µM"}]}, {"compound": "O=C(O)C1CC2C[C@@H](Cc3nnn[nH]3)CCC2CN1", "note": "(stereo in doubt; 32b)", "values": [{"measurement": "MED", "setting": "Mus musculus [4]", "value": 40, "unit": "mg/kg"}, {"measurement": "IC50", "setting": "[3]", "value": 4.8, "unit": "µM"}]}, {"compound": "O=C(O)C1CC2C[C@@H](Cc3nnn[nH]3)CCC2CN1", "note": "(stereo in doubt; 32a)", "values": [{"measurement": "MED", "setting": "Mus musculus [4]", "value": 2.5, "unit": "mg/kg"}, {"measurement": "IC50", "setting": "[3]", "value": 1.39, "unit": "µM"}]}, {"compound": "O=C(O)[C@@H]1C[C@H]2CC(Cc3nnn[nH]3)CC[C@H]2N1", "note": "(stereo partly drawn)", "values": [{"measurement": "minimal effective dose", "setting": "Mus musculus [1]", "value": "> 160", "unit": "mg/kg"}, {"measurement": "IC50", "setting": "Glutamate NMDA receptor [2]", "value": "> 10", "unit": "µM"}, {"measurement": "IC50", "setting": "[3]", "value": "> 100", "unit": "µM"}]}, {"compound": "O=C(O)[C@H]1C[C@@H](Cc2nnn[nH]2)CCN1", "values": [{"measurement": "minimal effective dose", "setting": "Mus musculus [4]", "value": 5, "unit": "mg/kg"}, {"measurement": "IC50", "setting": "[3]", "value": 4.2, "unit": "µM"}]}, {"compound": "O=C(O)[C@@H]1C[C@H](CP(=O)(O)O)CCN1", "note": "[SELFOTEL]", "values": [{"measurement": "IC50", "setting": "[3]", "value": 1.6, "unit": "µM"}]}, {"compound": "O=C(O)[C@@H]1C[C@H]2CC(CP(=O)(O)O)CC[C@H]2N1", "note": "(stereo partly drawn)", "values": [{"measurement": "minimal effective dose", "setting": "Mus musculus [1]", "value": "> 160", "unit": "mg/kg"}, {"measurement": "IC50", "setting": "Glutamate NMDA receptor [2]", "value": "> 10", "unit": "µM"}, {"measurement": "IC50", "setting": "[3]", "value": "> 100", "unit": "µM"}]}, {"compound": "O=C(O)C1CC2CC(Cc3nnn[nH]3)CCC2CN1", "note": "(stereo not drawn)", "values": [{"measurement": "minimal effective dose", "setting": "Mus musculus [1]", "value": "> 160", "unit": "mg/kg"}, {"measurement": "IC50", "setting": "Glutamate NMDA receptor [2]", "value": "> 10", "unit": "µM"}, {"measurement": "IC50", "setting": "[3]", "value": "> 100", "unit": "µM"}]}, {"compound": "O=C(O)C1CC2CC(CP(=O)(O)O)CCC2CN1", "note": "(stereo not drawn)", "values": [{"measurement": "minimal effective dose", "setting": "Mus musculus [1]", "value": "> 160", "unit": "mg/kg"}, {"measurement": "IC50", "setting": "Glutamate NMDA receptor [2]", "value": "> 10", "unit": "µM"}, {"measurement": "IC50", "setting": "[3]", "value": "> 100", "unit": "µM"}]}, {"compound": "CN1CCC2(CCCC(CP(=O)(O)O)C2)CC1C(=O)O", "note": "(stereo not drawn)", "values": [{"measurement": "minimal effective dose", "setting": "Mus musculus [4]", "value": "> 160", "unit": "mg/kg"}, {"measurement": "IC50", "setting": "Glutamate NMDA receptor [5]", "value": "> 10", "unit": "µM"}]}]}
